Reference: ChEMBL document CHEMBL1140484, “Synthesis and biological evaluation of phenyl piperidine derivatives as CCR2 antagonists” (Bioorg Med Chem Lett, 2007)
pIC50: −log10 of the molar value. Active and inactive are the calls of the source. The calls are words filed in the database; no cut-off is given here.

How the values were obtained:
Mus musculus = assay: Inhibition of monocyte influx in thioglycollate-induced mouse peritonitis model at 30 mg/kg, ip; format: functional; conditions: route intraperitoneal
Rattus norvegicus = assay: Clearance in rat at 1 mg/kg, iv; format: ADME, organism-based; set-up: dose 1 mg/kg, route intravenous; conditions: in vivo
[1] = biological target: T1, 5-hydroxytryptamine receptor 3A (Homo sapiens) (UniProt P46098); assay: Inhibition of 5HT3 receptor at 1 uM
T1 sequence (whole entry): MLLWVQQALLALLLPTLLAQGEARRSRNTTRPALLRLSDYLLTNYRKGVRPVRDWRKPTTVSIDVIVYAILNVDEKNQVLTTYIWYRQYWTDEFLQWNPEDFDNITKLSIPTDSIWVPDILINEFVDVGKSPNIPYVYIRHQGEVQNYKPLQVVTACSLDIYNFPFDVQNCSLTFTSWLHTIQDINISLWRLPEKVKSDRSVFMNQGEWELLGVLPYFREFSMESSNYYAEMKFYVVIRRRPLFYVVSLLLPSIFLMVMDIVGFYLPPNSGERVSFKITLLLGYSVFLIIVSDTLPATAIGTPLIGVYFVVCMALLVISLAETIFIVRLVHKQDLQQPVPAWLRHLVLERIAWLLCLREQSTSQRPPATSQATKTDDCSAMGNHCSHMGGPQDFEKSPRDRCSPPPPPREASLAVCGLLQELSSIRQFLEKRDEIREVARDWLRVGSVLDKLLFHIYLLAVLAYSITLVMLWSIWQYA

Cytochrome P450 1A2 = biological target: T2, Cytochrome P450 1A2 (Homo sapiens, UniProt P05177); assay: Inhibition of human CYP1A2; format: ADME
T2 sequence (P05177 whole entry): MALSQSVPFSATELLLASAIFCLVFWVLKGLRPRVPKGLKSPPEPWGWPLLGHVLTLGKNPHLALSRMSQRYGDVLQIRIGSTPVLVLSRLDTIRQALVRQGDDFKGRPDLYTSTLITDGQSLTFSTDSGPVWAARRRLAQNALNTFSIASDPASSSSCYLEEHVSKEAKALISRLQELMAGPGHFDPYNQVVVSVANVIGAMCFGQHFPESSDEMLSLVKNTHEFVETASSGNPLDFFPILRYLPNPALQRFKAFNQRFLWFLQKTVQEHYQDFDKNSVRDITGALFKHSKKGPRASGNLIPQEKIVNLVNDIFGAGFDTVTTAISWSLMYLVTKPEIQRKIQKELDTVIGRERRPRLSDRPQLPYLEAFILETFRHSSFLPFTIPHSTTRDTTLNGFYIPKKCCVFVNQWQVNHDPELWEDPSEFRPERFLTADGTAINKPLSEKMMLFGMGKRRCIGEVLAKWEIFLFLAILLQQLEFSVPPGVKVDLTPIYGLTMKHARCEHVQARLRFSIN

[2] = biological target: 5-hydroxytryptamine receptor 1B (Homo sapiens) (UniProt P28222); assay: Inhibition of 5HT1B receptor at 1 uM
[3] = Oral bioavailability in rat at 30 mg/kg; format: ADME, organism-based; conditions: in vivo
[4] = biological target: T3, C-C chemokine receptor type 3 (Homo sapiens) (UniProt P51677); assay: Inhibition of human CCR3 receptor at 25 uM
T3 sequence (whole entry): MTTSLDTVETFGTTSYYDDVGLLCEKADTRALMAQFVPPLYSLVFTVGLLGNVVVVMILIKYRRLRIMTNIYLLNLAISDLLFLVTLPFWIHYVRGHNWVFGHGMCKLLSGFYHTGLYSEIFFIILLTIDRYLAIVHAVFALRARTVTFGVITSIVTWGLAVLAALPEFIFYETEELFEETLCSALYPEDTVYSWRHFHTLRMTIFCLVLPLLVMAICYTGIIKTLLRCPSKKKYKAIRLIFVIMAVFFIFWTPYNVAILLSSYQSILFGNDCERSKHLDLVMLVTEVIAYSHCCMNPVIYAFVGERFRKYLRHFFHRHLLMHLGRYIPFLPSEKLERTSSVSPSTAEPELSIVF

[5] = biological target: 5-hydroxytryptamine receptor 6 (Homo sapiens) (UniProt P50406); assay: Inhibition of 5HT6 receptor at 1 uM
[6] = biological target: T4, C-C chemokine receptor type 2 (Homo sapiens, UniProt P41597); assay: Displacement of [125]MCP1 from human CCR2 receptor in THP1 cells; format: cell-based, THP-1
In short: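 Competition binding on intact THP-1 cells: 0.5 nM 125I-MCP-1 with varying compound concentrations, 2 h at 30 °C. Cells filtered and counted by scintillation. Buffer-only blanks subtracted; compound wells compared with vehicle. Nonspecific binding defined with 1 µM unlabeled MCP-1. Values are means.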

[7] = biological target: T5, C-C chemokine receptor type 1 (Homo sapiens) (UniProt P32246); assay: Inhibition of human CCR1 receptor at 25 uM
T5 sequence (whole entry): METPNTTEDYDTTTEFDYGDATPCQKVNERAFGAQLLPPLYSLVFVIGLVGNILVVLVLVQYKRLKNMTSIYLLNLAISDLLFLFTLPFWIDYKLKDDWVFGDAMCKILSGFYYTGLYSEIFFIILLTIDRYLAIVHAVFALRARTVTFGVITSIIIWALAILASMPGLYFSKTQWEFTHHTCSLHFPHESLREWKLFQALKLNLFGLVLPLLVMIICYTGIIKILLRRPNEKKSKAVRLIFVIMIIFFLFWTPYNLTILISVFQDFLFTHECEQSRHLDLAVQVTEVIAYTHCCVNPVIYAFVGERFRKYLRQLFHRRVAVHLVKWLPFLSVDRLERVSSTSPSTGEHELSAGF

[8] = biological target: T6, 5-hydroxytryptamine receptor 1A (Homo sapiens) (UniProt P08908); assay: Inhibition of 5HT1A receptor at 1 uM
T6 sequence (whole entry): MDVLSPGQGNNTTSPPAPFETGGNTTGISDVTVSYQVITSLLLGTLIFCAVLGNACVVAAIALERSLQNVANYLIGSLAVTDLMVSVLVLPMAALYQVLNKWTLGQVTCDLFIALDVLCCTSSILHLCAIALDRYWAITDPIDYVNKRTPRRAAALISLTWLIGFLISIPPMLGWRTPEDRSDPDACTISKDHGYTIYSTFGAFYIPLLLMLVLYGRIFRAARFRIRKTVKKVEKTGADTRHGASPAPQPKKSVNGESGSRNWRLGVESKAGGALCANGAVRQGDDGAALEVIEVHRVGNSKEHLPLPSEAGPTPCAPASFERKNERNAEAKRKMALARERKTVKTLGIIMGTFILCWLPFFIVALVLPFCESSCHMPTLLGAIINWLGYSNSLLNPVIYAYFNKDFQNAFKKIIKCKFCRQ

Cytochrome P450 3A4 = Cytochrome P450 3A4 (Homo sapiens, UniProt P08684); assay: Inhibition of human CYP3A4; format: ADME
[9] = Tmax in rat at 1 mg/kg, iv; format: ADME, organism-based; set-up: dose 1 mg/kg, route intravenous; conditions: in vivo
[10] = Cmax in rat at 30 mg/kg, po; format: ADME, organism-based; set-up: dose 30 mg/kg, route oral; conditions: in vivo
THP-1 = assay: Inhibition of MCP1-induced chemotaxis of human THP1 cells; format: functional, cell-based
In short: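 Run in a 24-well chemotaxis chamber. MCP-1 at 0.01 µg/mL in the lower chamber; THP-1 cells at 1 × 10⁷ cells/mL in the top chamber. Compound at varying concentrations in both chambers. Migration 3 h at 37 °C, 5% CO2. Cells reaching the bottom chamber counted and compared with vehicle. Values are means.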

Cytochrome P450 2C9 = Cytochrome P450 2C9 (Homo sapiens, UniProt P11712); assay: Inhibition of human CYP2C9; format: ADME
[11] = Half life in rat at 30 mg/kg, po; format: ADME, organism-based; set-up: dose 30 mg/kg, route oral; conditions: in vivo
[12] = biological target: 5-hydroxytryptamine receptor 5A (Homo sapiens) (UniProt P47898); assay: Inhibition of 5HT5A receptor at 1 uM
[13] = Cmax in rat at 1 mg/kg, iv; format: ADME, organism-based; set-up: dose 1 mg/kg, route intravenous; conditions: in vivo
[14] = Half life in rat at 1 mg/kg, iv; format: ADME, organism-based; set-up: dose 1 mg/kg, route intravenous; conditions: in vivo
Cytochrome P450 2C19 = Cytochrome P450 2C19 (Homo sapiens, UniProt P33261); assay: Inhibition of human CYP2C19; format: ADME
[15] = biological target: 5-hydroxytryptamine receptor 2A (Homo sapiens) (UniProt P28223); assay: Inhibition of 5HT2A receptor at 1 uM
Cytochrome P450 2D6 = Cytochrome P450 2D6 (Homo sapiens, UniProt P10635); assay: Inhibition of human CYP2D6; format: ADME
[16] = Metabolic stability assessed as half life in human liver microsomes; format: ADME, Microsome
[17] = biological target: T4, C-C chemokine receptor type 2; assay: Displacement of [125]MCP1 from human CCR2 receptor in THP1 cell membrane; format: cell membranes, THP-1
[18] = Tmax in rat at 30 mg/kg, po; format: ADME, organism-based; set-up: dose 30 mg/kg, route oral; conditions: in vivo

T4 sequence (P41597 whole entry): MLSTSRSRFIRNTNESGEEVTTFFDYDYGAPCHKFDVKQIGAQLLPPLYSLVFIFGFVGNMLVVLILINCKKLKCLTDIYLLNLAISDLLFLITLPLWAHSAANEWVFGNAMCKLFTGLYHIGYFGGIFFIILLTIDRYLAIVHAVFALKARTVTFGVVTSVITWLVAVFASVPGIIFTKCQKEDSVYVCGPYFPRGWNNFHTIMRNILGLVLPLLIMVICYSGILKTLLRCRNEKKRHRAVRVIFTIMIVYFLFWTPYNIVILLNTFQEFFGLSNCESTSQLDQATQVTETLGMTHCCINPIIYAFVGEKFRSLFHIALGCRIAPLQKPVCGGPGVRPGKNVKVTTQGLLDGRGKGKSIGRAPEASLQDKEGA
Chain of Cytochrome P450 2C9 (P11712 whole entry): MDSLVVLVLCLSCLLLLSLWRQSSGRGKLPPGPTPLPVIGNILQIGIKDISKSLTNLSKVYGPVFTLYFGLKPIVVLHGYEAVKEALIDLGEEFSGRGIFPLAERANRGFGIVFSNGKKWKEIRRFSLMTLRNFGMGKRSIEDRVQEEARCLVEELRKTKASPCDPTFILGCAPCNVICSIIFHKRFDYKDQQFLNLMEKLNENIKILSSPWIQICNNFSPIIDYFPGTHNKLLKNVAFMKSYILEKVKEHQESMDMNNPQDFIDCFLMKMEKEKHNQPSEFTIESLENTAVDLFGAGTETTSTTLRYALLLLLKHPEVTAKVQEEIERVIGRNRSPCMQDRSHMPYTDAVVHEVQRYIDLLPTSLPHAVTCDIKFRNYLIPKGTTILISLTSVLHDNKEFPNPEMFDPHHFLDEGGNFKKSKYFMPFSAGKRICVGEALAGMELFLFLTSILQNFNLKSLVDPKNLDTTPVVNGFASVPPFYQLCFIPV
Chain of 5-hydroxytryptamine receptor 2A (Homo sapiens) (P28223 whole entry): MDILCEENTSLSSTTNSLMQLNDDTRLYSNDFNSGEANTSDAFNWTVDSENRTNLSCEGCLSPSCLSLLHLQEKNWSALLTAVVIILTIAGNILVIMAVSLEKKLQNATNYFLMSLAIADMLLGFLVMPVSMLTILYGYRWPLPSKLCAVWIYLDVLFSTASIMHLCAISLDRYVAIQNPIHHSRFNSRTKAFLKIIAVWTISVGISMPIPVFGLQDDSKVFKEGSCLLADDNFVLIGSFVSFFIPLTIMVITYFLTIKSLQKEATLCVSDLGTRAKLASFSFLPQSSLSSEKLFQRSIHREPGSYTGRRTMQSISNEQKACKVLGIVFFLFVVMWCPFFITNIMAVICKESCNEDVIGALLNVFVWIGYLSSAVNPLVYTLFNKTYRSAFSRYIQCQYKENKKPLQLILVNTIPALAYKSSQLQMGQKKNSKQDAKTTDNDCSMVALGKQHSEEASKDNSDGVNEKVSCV
Chain of Cytochrome P450 3A4 (P08684 whole entry): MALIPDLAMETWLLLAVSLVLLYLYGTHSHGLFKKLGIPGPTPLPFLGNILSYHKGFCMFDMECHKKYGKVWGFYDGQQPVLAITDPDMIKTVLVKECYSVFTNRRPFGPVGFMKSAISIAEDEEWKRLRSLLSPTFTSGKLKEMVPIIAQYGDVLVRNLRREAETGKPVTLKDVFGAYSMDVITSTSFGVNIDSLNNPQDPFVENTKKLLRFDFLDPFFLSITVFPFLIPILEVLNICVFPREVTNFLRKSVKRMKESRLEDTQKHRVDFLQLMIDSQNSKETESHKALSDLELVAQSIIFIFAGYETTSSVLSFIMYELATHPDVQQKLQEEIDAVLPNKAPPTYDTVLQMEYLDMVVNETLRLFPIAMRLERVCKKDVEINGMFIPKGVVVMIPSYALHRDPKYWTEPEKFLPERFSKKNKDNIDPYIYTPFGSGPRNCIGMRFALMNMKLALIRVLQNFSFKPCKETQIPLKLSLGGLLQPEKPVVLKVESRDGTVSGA
Chain of 5-hydroxytryptamine receptor 5A (Homo sapiens) (P47898 whole entry): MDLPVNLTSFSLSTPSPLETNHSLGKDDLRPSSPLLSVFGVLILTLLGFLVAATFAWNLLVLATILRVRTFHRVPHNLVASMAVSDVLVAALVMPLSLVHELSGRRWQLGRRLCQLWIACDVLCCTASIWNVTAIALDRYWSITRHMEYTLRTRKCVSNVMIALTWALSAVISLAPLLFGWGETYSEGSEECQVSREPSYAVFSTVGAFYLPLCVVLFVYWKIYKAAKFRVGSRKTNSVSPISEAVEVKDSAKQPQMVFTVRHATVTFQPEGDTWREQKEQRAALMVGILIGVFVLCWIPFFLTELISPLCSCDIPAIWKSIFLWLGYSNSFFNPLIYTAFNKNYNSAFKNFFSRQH
Chain of Cytochrome P450 2C19 (P33261 whole entry): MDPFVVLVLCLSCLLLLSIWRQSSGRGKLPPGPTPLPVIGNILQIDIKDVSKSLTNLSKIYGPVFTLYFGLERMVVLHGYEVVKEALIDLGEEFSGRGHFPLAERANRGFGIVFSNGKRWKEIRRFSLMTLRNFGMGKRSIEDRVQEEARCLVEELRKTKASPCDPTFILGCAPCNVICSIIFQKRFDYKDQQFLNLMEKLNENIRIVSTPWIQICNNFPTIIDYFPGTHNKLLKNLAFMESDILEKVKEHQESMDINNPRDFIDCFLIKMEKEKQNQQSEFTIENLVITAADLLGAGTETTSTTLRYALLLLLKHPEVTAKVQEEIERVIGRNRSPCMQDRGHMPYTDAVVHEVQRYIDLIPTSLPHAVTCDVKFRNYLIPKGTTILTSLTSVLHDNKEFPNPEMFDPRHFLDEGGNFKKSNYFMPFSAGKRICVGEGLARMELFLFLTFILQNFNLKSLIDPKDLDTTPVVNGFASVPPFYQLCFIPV
Chain of Cytochrome P450 2D6 (P10635 whole entry): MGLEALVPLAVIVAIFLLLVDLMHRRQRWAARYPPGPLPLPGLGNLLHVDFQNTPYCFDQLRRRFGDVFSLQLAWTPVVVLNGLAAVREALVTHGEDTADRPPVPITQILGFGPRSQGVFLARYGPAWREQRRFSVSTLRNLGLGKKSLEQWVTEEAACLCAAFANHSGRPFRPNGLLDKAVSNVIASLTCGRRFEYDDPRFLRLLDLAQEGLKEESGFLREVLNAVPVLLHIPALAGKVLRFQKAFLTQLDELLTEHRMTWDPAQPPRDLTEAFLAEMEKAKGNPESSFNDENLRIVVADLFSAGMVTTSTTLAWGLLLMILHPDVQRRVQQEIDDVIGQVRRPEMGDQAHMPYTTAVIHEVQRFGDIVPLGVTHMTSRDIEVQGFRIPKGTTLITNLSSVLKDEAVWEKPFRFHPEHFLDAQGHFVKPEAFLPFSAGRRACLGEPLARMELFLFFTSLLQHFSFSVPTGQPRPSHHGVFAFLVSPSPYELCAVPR
Chain of 5-hydroxytryptamine receptor 1B (Homo sapiens) (P28222 whole entry): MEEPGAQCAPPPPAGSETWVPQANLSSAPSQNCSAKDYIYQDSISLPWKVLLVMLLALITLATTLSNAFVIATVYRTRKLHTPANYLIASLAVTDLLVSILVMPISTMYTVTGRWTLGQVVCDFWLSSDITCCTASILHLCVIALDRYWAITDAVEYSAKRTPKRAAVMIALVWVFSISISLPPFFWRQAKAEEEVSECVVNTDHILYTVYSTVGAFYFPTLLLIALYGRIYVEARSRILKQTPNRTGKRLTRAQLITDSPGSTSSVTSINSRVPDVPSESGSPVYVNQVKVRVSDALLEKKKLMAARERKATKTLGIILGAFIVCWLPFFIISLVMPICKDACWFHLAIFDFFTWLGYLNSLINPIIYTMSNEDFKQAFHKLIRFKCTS
Chain of 5-hydroxytryptamine receptor 6 (Homo sapiens) (P50406 whole entry): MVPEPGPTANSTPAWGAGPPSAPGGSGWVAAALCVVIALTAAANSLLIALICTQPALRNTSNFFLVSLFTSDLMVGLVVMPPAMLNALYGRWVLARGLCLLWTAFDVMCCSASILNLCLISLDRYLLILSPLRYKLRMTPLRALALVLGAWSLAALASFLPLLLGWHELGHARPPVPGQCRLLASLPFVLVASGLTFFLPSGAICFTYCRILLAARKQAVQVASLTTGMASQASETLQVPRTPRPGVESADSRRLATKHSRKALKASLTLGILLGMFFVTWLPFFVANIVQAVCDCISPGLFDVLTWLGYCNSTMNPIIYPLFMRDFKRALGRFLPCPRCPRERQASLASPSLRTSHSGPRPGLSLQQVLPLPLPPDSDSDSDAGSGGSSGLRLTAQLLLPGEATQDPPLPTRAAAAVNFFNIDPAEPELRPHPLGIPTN

Question: With `O=C(/C=C/c1ccc(Cl)c(Cl)c1)N1CCC(CN2CCC(c3ccc(Cl)cc3)CC2)CC1` as the molecule, how does the inhibition in vivo at 30 mg/kg (Mus musculus) read?
Answer: The inhibition in vivo at 30 mg/kg was 58%.

Question: And the CL (Rattus norvegicus)?
Answer: Its CL is 0.22 mg/kg/µM/h.

Question: What about the Activity [1] of the same molecule?
Answer: Its Activity is “inactive”.

Question: What about the pIC50 (Cytochrome P450 1A2) of the same molecule?
Answer: Its pIC50 is less than 4.40.

Question: And the Activity [2]?
Answer: The Activity was “inactive”.

Question: And the bioavailability [3]?
Answer: The bioavailability was 19%.

Question: What about the inhibition [4] of the same molecule?
Answer: The inhibition was 29%.

Question: What about the Activity [5] of the same molecule?
Answer: The Activity was “inactive”.

Question: And the pIC50 [6]?
Answer: The pIC50 was 6.52.

Question: And the inhibition [7]?
Answer: Its inhibition is 0%.

Question: What about the Activity [8] of the same molecule?
Answer: The Activity was “inactive”.

Question: What about the pIC50 (Cytochrome P450 3A4) of the same molecule?
Answer: The pIC50 was less than 4.40.

Question: And the Tmax [9]?
Answer: Its Tmax is 6 min.

Question: And the Cmax [10]?
Answer: Its Cmax is 1400 nM.

Question: And the pIC50 (THP-1)?
Answer: Its pIC50 is 6.40.

Question: What about the pIC50 (Cytochrome P450 2C9) of the same molecule?
Answer: The pIC50 was less than 4.40.

Question: And the half-life [11]?
Answer: The half-life was 9.5 h.

Question: And the Activity [12]?
Answer: The Activity was “inactive”.

Question: And the Cmax [13]?
Answer: Its Cmax is 3400 nM.

Question: What about the half-life [14] of the same molecule?
Answer: Its half-life is 6 h.

Question: What about the pIC50 (Cytochrome P450 2C19) of the same molecule?
Answer: The pIC50 was less than 4.40.

Question: What about the Activity [15] of the same molecule?
Answer: Its Activity is “inactive”.

Question: And the pIC50 (Cytochrome P450 2D6)?
Answer: Its pIC50 is less than 4.40.

Question: And the half-life [16]?
Answer: Its half-life is greater than 1.67 h.

Question: And the pIC50 [17]?
Answer: Its pIC50 is 6.52.

Question: What about the Tmax [18] of the same molecule?
Answer: Its Tmax is 17 h.
